Experiment: Toxicity liver stage against HepG2, at 10uM
Assay type: cell-based
Design: test concentration 10 uM, cell line HepG2-A16-CD81EGFP
Settings: human, HepG2-A16-CD81EGFP cells; read-out: INHIBITION
Procedure, shortened: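 Uninfected HepG2-A16-CD81EGFP cells, 3 × 10^3 per well, 1536-well, plated on prespotted compound at 10 μM final, parasite-free screening media added to match infected plates; puromycin 10 μM positive, DMSO 0.5% negative; run in parallel with 48 h PbLuc assay at 37 °C, 5% CO2; viability by CellTiter-Glo luminescence, normalized to controls.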

Row | Structure (SMILES) | cytotoxicity at 10 µM [%]
1 | COCCN1CCC(CN(CC2CCCO2)C(=O)CCNC(C)=O)CC1 (stereo not given) | -5.99
2 | Cc1ccc(S(C)(=O)=O)cc1C(=O)NS(=O)(=O)c1ccc(Cl)cc1 | -13.5
3 | Cn1cc(CN2CCCC23CCN(C(=O)c2ccsc2)CC3)cn1 | 0.993
4 | O=C(C(c1ccccc1)S(=O)(=O)c1ccccc1)N1CCCCC1 (stereo not given) | -6.01
5 | N#Cc1ccc(CN2CCN(c3ccncc3Cl)CC2=O)cc1 | 4.64
6 | CCNC(=O)N1C[C@@H]2OCC(=O)N(Cc3cccnc3)[C@@H]2C1 | 7.95
7 | COC(=O)c1ccc2ccn(CC3COCCO3)c(=O)c2c1 (stereo not given) | 3.26
8 | CC(O)CN1CCC(CN(C)Cc2cccc(C(=O)N(C)C)c2)CC1 (stereo not given) | -5.74
9 | CC(C)(N)c1cn(C2CCN(c3ncccc3Cl)CC2)nn1 | -48
10 | CC1CN(c2ccccc2Cl)C(=O)CN1C(=O)c1c[nH]c(=O)c(Cl)c1 (stereo not given) | 0.345
11 | CN(C)CC1CN(C(=O)Cc2ccccc2)Cc2nccn2C1 (stereo not given) | -115
12 | CC(C)CN1CC(c2nc(-c3ccsc3)c[nH]2)CC1=O (stereo not given) | 6.65
13 | COC(=O)[C@H](CCSC)NC(=O)Cn1ccc2c(Cl)cccc21 | 2.17
14 | O=C(c1ccncc1)N1CCCC(c2ncncc2-c2ccncc2)C1 (stereo not given) | -17.2
15 | CC1CCN(S(=O)(=O)c2cccn(CC(=O)NC3CCCC3)c2=O)CC1 | -14.6
16 | Fc1ccc2c(C3=CCN(Cc4nnc(C5CCC5)o4)CC3)c[nH]c2c1 | -0.302
17 | COc1ccc2c(=O)n(CC3CCCCN3C)ccc2c1OC (stereo not given) | 3.19
18 | CC(C)c1ccc(O)c(C(=O)NCc2cc[nH]n2)c1 | -1.49
19 | Cc1cnc(C(=O)N2CCCC(n3ccnc3C)C2)cn1 (stereo not given) | -10.8
20 | CN(C)c1ncnc2c1CCN(C(=O)c1sccc1S(N)(=O)=O)C2 | 0.192
21 | Cc1nc(CN2CCC(CNC(=O)C3(C#N)CCCC3)CC2)oc1C | 1.29
22 | c1c(-c2nc(CN3CCOCC3)no2)nnn1CC1CCCCC1 | 3.15

Row | Structure (SMILES) | cytotoxicity at 10 µM [%]
23 | Nc1nccc(N2CCC(c3cc(Cc4ccccc4)n[nH]3)CC2)n1 | 38.9
24 | CC(Oc1ccc(OCc2ncc(C(C)C)o2)cc1)C(N)=O (stereo not given) | -10.4
25 | CCc1nnc(SCc2cc(=O)n3c4c(sc3n2)CCCC4)[nH]1 | -3.91
26 | Cn1cnc(-c2ccc(F)cc2)c1NC(=O)CCNC(=O)C(C)(C)C | 3.84
27 | CCc1cnc(CN(C)C2CCN(CCn3cc(C#N)cn3)C2)o1 (stereo not given) | -8.99
28 | c1ccc(CCN2CCc3c(ncn3C3CC3)C2)nc1 | -1.43
29 | NC(=O)Cn1ccnc1C1CCCN(Cc2cccc(Cl)c2F)C1 (stereo not given) | 7.81
30 | COc1ccc2nnc(CCCC(=O)NCc3ccccc3OC)n2n1 | -5.95
31 | CCc1csc(C2CCCN(C(=O)c3ccnc(N(C)C)c3)C2)n1 (stereo not given) | -6.81
32 | Cc1ccc(NC2CCCN(C3Cc4ccccc4C3)C2)nn1 (stereo not given) | -2.38
33 | COc1cc(C(=O)NC(CC(=O)O)c2cccs2)cc(OC)c1C (stereo not given) | -19.1
34 | Cn1cc(CN2CCC(F)(F)C3(CCN(c4ncccn4)C3)C2)cn1 (stereo not given) | -0.58
35 | COc1cc(C2CC(=O)Nc3c2nc2n3CCCC2)cc2c1OCO2 (stereo not given) | -6.67
36 | CNS(=O)(=O)CCCN1CCCC1c1noc(C)n1 (stereo not given) | -4.38
37 | Fc1ccc2[nH]c(C3CCCN3Cc3c[nH]cn3)nc2c1 (stereo not given) | 0.786
38 | CCNC(=O)CCC(=O)NC(Cc1ccccc1)c1sccc1C (stereo not given) | -6.69
39 | O=C(Nc1ccccc1CCO)c1cccc(CN2CC[C@H](O)C2)c1 | 8.77
40 | CCS(=O)(=O)N1C[C@@H]2CN(Cc3cnn(C)c3)CCO[C@@H]2C1 | -0.646
41 | Cc1nnc(NCc2cccc(OCc3ccccn3)c2)c(C#N)c1C | 5.93
42 | CNC(=O)c1nc2c(s1)CCN(C(=O)Cc1ccc(OC)cc1)CC2 | 4.76
43 | Cc1csc(CN2C[C@@H]3COC[C@]3(C(=O)NCc3ccco3)C2)n1 | -105
44 | Cc1cccnc1NCCNC(=O)c1cnc(-c2cccs2)nc1O | 4.62

Row | Structure (SMILES) | cytotoxicity at 10 µM [%]
45 | COc1ccc(C2c3c(n[nH]c3C)N=C3COC(=O)C32)cc1OC (stereo not given) | 7.98
46 | CCCc1n[nH]c(C2CN(CCn3cccn3)CCO2)n1 (stereo not given) | -11.3
47 | Cc1nc(CNCc2c(C)nn(C)c2N2CCOCC2)cs1 | -7.44
48 | CC1(C)Cc2nc(C(C)(C)C)ncc2C(NC(=O)CN)C1 (stereo not given) | -6.55
49 | CC(C)Nc1nc2c(cc1C(=O)NCC1CC1)CCN(S(C)(=O)=O)CC2 | -1.48
50 | OCC1CCCN1c1cc(NCCc2ccsc2)ncn1 (stereo not given) | 8.51
51 | Cc1cc(CNC2(c3ccccc3)CCCCC2)no1 | 2.94
52 | CCC(C)(CC(=O)O)NC(=O)Cc1ccccc1F (stereo not given) | -1.28
53 | c1cnn(CC2CCCCN2Cc2noc(C3CC3)n2)c1 (stereo not given) | -3.48
54 | CCN1CCc2c(CNC(=O)c3nccn3C)cncc2C1 | -109
55 | CN(C)CCN1C[C@@H]2OCCN(Cc3cnn(C)c3)[C@@H]2C1 | -140
56 | O=S(=O)(c1cccnc1)N1CCN(Cc2nc(-c3cccs3)cs2)CC1 | 27.8
57 | CC(C)N1CCn2c(COCC3CCOCC3)cnc2C1C (stereo not given) | 8.22
58 | Cc1cc(N2CCN(C3CCSCC3)CC2)n2nc(C)c(C)c2n1 | 0.0879
59 | O=C(NCCN1CCOCC1)c1cnc(Cc2ccc(F)cc2)s1 | 16.7
60 | COCCC(=O)N1C[C@@H](c2ccccc2F)[C@@]2(CCCC(=O)N2)C1 | 0.55
61 | Cc1ccccc1CC(=O)NCCNc1nccc(C(F)(F)F)n1 | 7.64
62 | CN(C)C(=O)CNC(=O)c1ccc2c(-c3nccs3)noc2c1 | 7.19
63 | N#Cc1cccnc1OC1CCN(S(=O)(=O)c2c(F)cccc2F)CC1 | 5.45
64 | Cc1ccoc1C(=O)NC1CCN(Cc2ccccc2F)CC1 | -14.1
65 | Cc1nc(CN2CCCC(N(C)c3ccc(C#N)cn3)C2)no1 (stereo not given) | -6.76
66 | O=C(COCc1ccccc1)NCc1ccc(O)c(F)c1 | 1.05

Row | Structure (SMILES) | cytotoxicity at 10 µM [%]
67 | COc1cc(N2CCCn3cnc(COCCO)c3C2)ncn1 | -3.61
68 | CCc1noc(C)c1C(=O)N1CCN(c2nc(C)cc(OC)n2)CC1 | -13.8
69 | CC(C)c1ccc(CS(=O)(=O)Cc2nc(N)nc(N(C)C)n2)cc1 | 7.34
70 | O=C(CNc1ccc(OC2CCOC2)cc1)NCc1cccs1 (stereo not given) | 3.43
71 | CN1CC[C@]2(CN(S(C)(=O)=O)C[C@H]2c2ccccc2)C1=O | -120
72 | Cc1nc(Oc2ccccc2Cl)sc1C(=O)O | -11.9
73 | Cc1ccccc1-n1ccc2nc(N3CCCC3)ncc2c1=O | -5.1
74 | O=S(=O)(CC1CCCCO1)Nc1cnn(Cc2ccccc2)c1 (stereo not given) | 4.34
75 | CN(C)S(=O)(=O)c1csc(C(=O)N2CCC(C(N)=O)CC2)c1 | -46.5
76 | O=C(CN(C1=NCCCCC1)c1ccc(Cl)cc1)c1ccccc1 | 12.2
77 | O=C(Cc1ccccn1)N1CCN(CC2CC2)c2ncccc2C1 | 1.34
78 | CCn1c(CN(C)C)nnc1C1CCN(Cc2cnc(C)nc2)CC1 | 4.6
79 | Cc1cc(C(=O)N2CCc3ncc(CN4CCOCC4)n3CC2)no1 | 3.76
80 | Cn1ncc2cnn(CC(O)COCc3ccccc3Cl)c2c1=O (stereo not given) | 3.8
81 | COCc1nc2n(n1)CCCC2Nc1nc(C(C)C)ns1 (stereo not given) | 5.6
82 | CC(C)N1CCC(Cc2cnc(-c3cccc(C(=O)O)c3)cn2)C1 (stereo not given) | -2.27
83 | CN(Cc1cccnc1)CC1CN(C(N)=O)Cc2nccn2C1 (stereo not given) | -80.3
84 | Cc1cc(C)c2[nH]c(=O)c(CN3CCCC4(C3)CN(C)C(=O)O4)cc2c1 (stereo not given) | -14.3
85 | CC1(C)COCCN1C(=O)CCc1nc(-c2ccccn2)no1 | -4.59
86 | COc1cccc(CNc2cc(C)nc(-c3ccncc3)n2)c1O | 59.1
87 | CC(C)(CO)Nc1ccc(-c2nc(-c3ccccc3F)no2)cn1 | 9.62
88 | COCCN1CCc2c(CNC(=O)c3nccn3C)cncc2C1 | -107

Row | Structure (SMILES) | cytotoxicity at 10 µM [%]
89 | CC(C)N1CCN(C(=O)c2ccc(Cn3ccccc3=O)o2)CC1 | -13.1
90 | NC(=O)CN(C(=O)Cc1ccc(C(F)(F)F)cc1)C1CCCC1 | -3.41
91 | CCC(=O)Nc1cc(Cl)ccc1C(=O)N(C)Cc1noc(CC)n1 | 7.1
92 | CCc1cc(CNC(=O)C2CCC(=O)N(Cc3ccccc3F)C2)on1 (stereo not given) | 1.48
93 | CN(Cc1ccco1)[C@@H]1CN(Cc2ccc(F)cc2)[C@@H]2CCCO[C@H]12 | -70.6
94 | CN(C)C(=O)COCC1CN(Cc2ccco2)Cc2ncn(C)c21 (stereo not given) | -7.86
95 | CC(=O)N1CCN(C(=O)c2ccc(-c3cccc(C)c3)[nH]c2=O)CC1 | 3.64
96 | Cc1nc(CN2CCN(C(=O)c3ccc(=O)n(C)c3)CC2)cs1 | -2.95
97 | CC(Cn1cccn1)NCc1csc(COc2ccccc2)n1 (stereo not given) | -8.51
98 | Cc1cc(C)nc(C2CCCN2C(=O)c2cnco2)n1 (stereo not given) | -1.45
99 | Cc1ccnc(C2CCN(c3ccnc(C)n3)C2)n1 (stereo not given) | -0.485
100 | CC(CNC(=O)N1CCNC(=O)CC1)Cc1cccs1 (stereo not given) | -5.62
101 | Cc1cc(CNC(=O)C2CCN(CC(N)=O)CC2)cc(C)n1 | -3.06
102 | O=C1COc2ccc(S(=O)(=O)NCc3ccccc3)c3c2N1CCC3 | -7.48
103 | Cc1nc(C2CCCN(C(=O)c3sccc3C3CC3)C2)no1 (stereo not given) | -3.74
104 | COc1cccc(NC(=O)N(CCO)Cc2ccsc2)c1 | -9.87
105 | Cc1cc(C(=O)NCc2ccnc(N3CCN(C)CC3)c2)no1 | -6.63
106 | CCOc1ccc(C(F)(F)F)cc1NCc1nc(C)c(C)o1 | -45.3
107 | CS(=O)(=O)NC1CCN(Cc2ccc(OCc3ccccn3)cc2)CC1 | 1.63
108 | CC(C)c1nc2n(n1)CC(NCc1nc(-c3cccnc3)no1)CC2 (stereo not given) | 4.04
109 | Cc1ccc(-c2cc(CS(=O)(=O)NC3CCCNC3=O)on2)cc1 (stereo not given) | -172
110 | O=C(C1CCC1)N1CCO[C@@H]2CNC[C@@H]21 | 1.44
